{"source": "paper PMC5909786", "about": "(Drug Design, Development and Therapy, 2018)", "key": {"[1]": {"assay": "Systemic toxicity", "format": "in vivo, BALB/c nude mice", "settings": "tumor-bearing mice, after 3 weeks of administration", "method_in_brief": "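BALB/c nude mice (4–6 weeks, 18–22 g) carried subcutaneous right-flank xenografts of vincristine-resistant Raji cells (5×10^7 cells in 100 μL PBS). Mice were randomised into groups of six and dosed intravenously twice a week for 3 weeks with PBS control or test formulations (10 mg/kg drug). Body weight was recorded as a systemic toxicity read-out.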"}, "[2]": {"system": "Raji/VCR cell bearing BALB/c nude mice", "assay": "In vivo antitumor activity", "settings": "10 mg/kg of VCR intravenously twice a week for 3 weeks, n=6"}, "[3]": {"system": "Raji cells", "assay": "In vitro cytotoxicity", "format": "cell-based, human", "settings": "Raji cells versus Raji/VCR cells, MTT, 72 hours"}, "[4]": {"assay": "In vivo tissue distribution", "parameters": "species or system Raji/VCR cell bearing BALB/c nude mice", "settings": "10 mg/kg of VCR intravenous"}}}
{"molecule": "CC[C@]1(O)C[C@H]2CN(CCc3c([nH]c4ccccc34)[C@@](C(=O)OC)(c3cc4c(cc3OC)N(C=O)[C@H]3[C@@](O)(C(=O)OC)[C@H](OC(C)=O)[C@]5(CC)C=CCN6CC[C@]43[C@@H]65)C2)C1", "note": "[Free VCR, vincristine]", "values": [{"measurement": "Body weight (in words)", "setting": "[1]", "value": "reduction in body weight"}, {"measurement": "Tumor volume / tumor growth (in words)", "setting": "[2]", "value": "not statistically different from the negative control"}, {"measurement": "In vitro cytotoxicity (in words)", "setting": "[3]", "value": "higher cytotoxicity in Raji cells than Raji/VCR cells"}, {"measurement": "Drug distribution over time (in words)", "setting": "[4]", "value": "rapidly reached a high level during the first few hours and reduced over time"}]}
